zfTRPN1 agonist: activates the zebrafish TRPN1 channel. HEK293 zebrafish TRPN1-YFP, Fluo-8 calcium fluorescence; 100% = response to 87 µM carbachol. activation, % at 3 µM. hit rate 0.18% among 220,000. AID 1424;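 active = activation above its plate's cutoff, the mean activation of test wells on that plate plus 3 SD, cut at about 19% in these data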
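Material: zebrafish TRPN1-YFP in HEK293 cells. Doses: one dose of 3 µM, 0.3% DMSO. Incubation: dye 1 h 37 °C plus 30 min RT. Measured by: intracellular calcium fluorescence with Fluo-8.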
OX1R antag-1: antagonists of human orexin 1 receptor (OX1R); OX1R-expressing cells, FRET antagonist read-out; inhibition, % at 6.6 µM; hit rate 1.8% among 330,000; in the data active = inhibition mostly above about 38%, no sharp cut-off; inactive = mostly below about 40%
Target sequence (O43613 whole entry, looked up): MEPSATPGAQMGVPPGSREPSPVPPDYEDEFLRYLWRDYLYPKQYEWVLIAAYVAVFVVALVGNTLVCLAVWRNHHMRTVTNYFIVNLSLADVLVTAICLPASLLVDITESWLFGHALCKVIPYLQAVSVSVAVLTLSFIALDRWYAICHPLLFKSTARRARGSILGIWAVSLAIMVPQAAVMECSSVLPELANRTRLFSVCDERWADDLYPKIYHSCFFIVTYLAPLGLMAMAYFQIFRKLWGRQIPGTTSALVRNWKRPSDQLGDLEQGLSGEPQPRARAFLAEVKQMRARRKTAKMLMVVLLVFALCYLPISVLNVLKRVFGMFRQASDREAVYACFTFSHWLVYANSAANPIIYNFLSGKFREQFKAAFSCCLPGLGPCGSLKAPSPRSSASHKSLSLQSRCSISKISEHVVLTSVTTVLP
TRPML3 agonist: human mucolipin-3 channel agonism; Q8TDD5; hit rate 0.29% among 220,000; HEK293 TRPML3-YFP, Fluo-8 calcium fluorescence; 100% = the carbachol control signal; AID 1448; activation, % at 3 µM;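 active = activation above its plate's cutoff, the mean activation of the plate's test wells plus 3 SD, cut at about 12% in these data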
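Test system – HEK293 line with stable expression of human TRPML3-YFP channel · Control set – carbachol 87 µM final as high control (100%), DMSO as low control (0%) · Signal – Fluo-8 calcium dye fluorescence, ex 470-495, em 515-575 nm · Incubation – 1-h 37 °C dye load, 5-s basal, 120-s post-compound reads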
OX1R antag-2: antagonists of human orexin 1 receptor; inhibition, % at 5 µM; AID 434989; hit rate 0.43% among 330,000; O43613; CHO/OX1R cells, Fluo-8 calcium fluorescence, orexin A;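 active = inhibition above its plate's threshold, mean inhibition of all tested compounds on the plate plus 3 SD, cut at about 37% in these data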
CHO parental Ca: counter-screen: ATP calcium response change in parental CHO cells; inhibition, % at 5.6 µM; hit rate 0.63% among 330,000; parental CHO-K1, ATP-induced calcium, Fluo-8 fluorescence;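 active = inhibition above that plate's mean sample inhibition plus 3 SD, cut at about 26% in these data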
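Test system: untransfected parental CHO cell line. Compound: one dose, 5.6 µM nominal. Detection: intracellular calcium via Fluo-8 no-wash fluorescent dye. Measure: % inhibition. Benchmarks: ATP-challenged DMSO wells low, unchallenged DMSO wells high.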
Each line names hits and unclear results; the compound was inactive in the other large screens. Only some compounds are listed: those with a hit (about 2.5% of all), similar ones and a draw of the others.

CCOC(=O)CSc1nc2ccccc2c(=O)n1-c1ccc(C)cn1	none (no result: zfTRPN1 agonist, TRPML3 agonist)
CCn1cc(C(=O)Nc2ccc(C)cc2[N+](=O)[O-])c(C)n1	none (no result: zfTRPN1 agonist, TRPML3 agonist)
O=C(Nc1nc2c(s1)CCCC2=O)c1cnccn1	OX1R antag-1 49
CCOc1ccc(CCNC(=O)CSc2ncn[nH]2)cc1OCC	none (no result: zfTRPN1 agonist, TRPML3 agonist)
COc1cc(OC)cc(C(=O)N2CCC3(CC2)NCCc2[nH]cnc23)c1	none (no result: zfTRPN1 agonist, TRPML3 agonist)
COc1cc(/C=C2\SC(=S)N(Nc3ccccc3)C2=O)ccc1O	zfTRPN1 agonist 24.6, TRPML3 agonist 14.0, CHO parental Ca 42.4
Cc1c(C(=O)NCCc2ccc3c(c2)OCCO3)oc2ccccc12	OX1R antag-1 38
C=CCN=C1CC(C)(C)C(C(=O)OC)C(O)=C1C(=O)CCC (centres undefined)	none
O=C(COC(=O)c1cccc([N+](=O)[O-])c1)c1ccc(OCc2ccccc2)cc1	OX1R antag-2 53.2, CHO parental Ca 52.6
CC(C)Cc1ccc(C(C)C(=O)OCC(=O)c2c[nH]c3ccccc23)cc1 (centres undefined)	OX1R antag-2 39, CHO parental Ca 75
O=S(=O)(c1cccc2nsnc12)N1CCNCC1	OX1R antag-1 55 (no result: zfTRPN1 agonist, TRPML3 agonist)
CSc1nnc(-c2ccc([N+](=O)[O-])cc2)o1	OX1R antag-1 62
CCOC(=O)c1c(CSc2ccccc2)oc2ccc(O)cc12	CHO parental Ca 26
O=C(CSCc1cccc(Br)c1)N/N=C/c1ccc2c(c1)OCO2	OX1R antag-1 63
CCOC(=O)c1c(C)[nH]c(C)c1C(=O)COC(=O)/C=C/c1ccccc1[N+](=O)[O-]	OX1R antag-1 35.3 (no result: zfTRPN1 agonist, TRPML3 agonist)
COc1cc(/C=C2\SC(=S)NC2=O)ccc1OS(=O)(=O)c1ccccc1	OX1R antag-1 80.2
CCOC(=O)c1c(NC(=O)CSc2nc3ccccc3s2)sc(C(C)=O)c1C	CHO parental Ca 36.2
CC1=C(C)/C(=N/OC(=O)c2cccc([N+](=O)[O-])c2)C=CC1=O	OX1R antag-1 74
CC(C)=CCCC(C)CN1CCC(n2nccc2NC(=O)c2cccnc2)CC1 (centres undefined)	none (no result: zfTRPN1 agonist, TRPML3 agonist)
CCOC(=O)CN1C(=O)S/C(=C/c2ccc(O)c([N+](=O)[O-])c2)C1=O	OX1R antag-1 56.5
COC(=O)c1sc(NC(=O)c2cc(-c3ccccc3)nc3ccccc23)c(C#N)c1C	OX1R antag-1 72
O=C(NC1CC1)c1ccc2c(c1)N(Cc1ccc(Cl)cc1)CCS2	OX1R antag-1 46 (no result: zfTRPN1 agonist, TRPML3 agonist)
CC1=NN(C(N)=S)C(=O)C1N=Nc1ccc([N+](=O)[O-])cc1 (centres undefined)	none (no result: zfTRPN1 agonist, TRPML3 agonist)
O=C1/C(=C/c2cccs2)CCC/C1=C\c1cccs1	none (no result: zfTRPN1 agonist, TRPML3 agonist)
CC(=O)Nc1ccc(S(=O)(=O)N(Cc2ccccc2)c2ccccc2)cc1	OX1R antag-1 66
CCOC(=O)Cn1c(-c2ccccc2)nc2ccccc2c1=O	OX1R antag-1 75
N/C(=N/OC(=O)c1cccc([N+](=O)[O-])c1)c1cccc([N+](=O)[O-])c1	none
COc1cc(NC(=O)C2CCN(S(=O)(=O)c3cccs3)CC2)cc(OC)c1	OX1R antag-1 51 (no result: zfTRPN1 agonist, TRPML3 agonist)
O=C(Nc1ccc(Nc2ccccc2)cc1)c1ccccc1	none (no result: zfTRPN1 agonist, TRPML3 agonist)
Cc1n[nH]c(=S)n1/N=C/c1ccc(-c2ccccc2[N+](=O)[O-])o1	OX1R antag-1 68
COc1ccc(NC(=O)Cn2nnc(-c3ccccc3NS(=O)(=O)c3ccccc3)n2)cc1	CHO parental Ca 43
COc1ccc(/C=N/OC(=O)Nc2ccccc2OC)cc1	none
CCCCNc1c(-c2cccc(-c3ccc(OC)cc3)c2)nc2cc(C)ccn12	CHO parental Ca 65 (no result: zfTRPN1 agonist, TRPML3 agonist)
CCn1c(/C=C/c2ccccc2[N+](=O)[O-])nc2ccccc2c1=O	OX1R antag-1 53
N#CC(C#N)=C1c2cc(S(N)(=O)=O)ccc2-c2ccc(S(N)(=O)=O)cc21	none (no result: OX1R antag-1, OX1R antag-2, CHO parental Ca)
N#Cc1nc(-c2ccccc2)oc1NCc1ccco1	none
COc1ccc(-c2nn(Cc3ccccc3)cc2C(=O)N2CCN(c3ncccn3)CC2)cc1	none (no result: zfTRPN1 agonist, TRPML3 agonist)
COc1ccc(OC)c(NC(=O)Cn2c(=O)n(CC3CCCO3)c(=O)c3cc(OC)c(OC)cc32)c1 (centres undefined)	none (no result: zfTRPN1 agonist, TRPML3 agonist)
CN(Cc1cccc(F)c1)C(=O)c1ccc(S(=O)(=O)N2CCCCCC2)cc1	none (no result: zfTRPN1 agonist, TRPML3 agonist)
C#CCOCCOCCOCCNc1nc(N2CCOCC2)nc(N2CCN(C(=O)CCCCCCCCCCNC(=O)[C@@H]([C@H](C)CC)n3cc(CCCCCN)nn3)CC2)n1	none (no result: zfTRPN1 agonist, TRPML3 agonist)
O=C(COC(=O)c1ccccc1Cc1ccccc1)Nc1ccc(SC(F)F)cc1	CHO parental Ca 42
